Here are results for 56 molecules from PubChem BioAssay AID504650 (Molecular Libraries Program, Specialized Chemistry Center, …, 2011).

What is called IC50 is the concentration needed to halve the response being measured.

The target in the experiment is Transitional endoplasmic reticulum ATPase (Homo sapiens) (UniProt P55072). In words: p97 ATPase activity inhibitors, SAR follow-up, biochemical, dose response, round 3 (AID 504650). Particulars: purified p97 ATPase, Kinase-Glo luminescence. Summed up: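 Material: human p97 ATPase protein; medium: Tris buffer pH 7.4 containing MgCl2 and EDTA; also added: ATP, 500 µM stock solution; timing: 10 min room-temperature preincubation, 30 min ATP reaction at 37 °C; measured by: luminescent readout of unconsumed ATP (Kinase-Glo Plus); evaluation: IC50 from fit of percent remaining activity versus compound concentration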
Chain of Transitional endoplasmic reticulum ATPase (Homo sapiens) (P55072 whole entry, looked up): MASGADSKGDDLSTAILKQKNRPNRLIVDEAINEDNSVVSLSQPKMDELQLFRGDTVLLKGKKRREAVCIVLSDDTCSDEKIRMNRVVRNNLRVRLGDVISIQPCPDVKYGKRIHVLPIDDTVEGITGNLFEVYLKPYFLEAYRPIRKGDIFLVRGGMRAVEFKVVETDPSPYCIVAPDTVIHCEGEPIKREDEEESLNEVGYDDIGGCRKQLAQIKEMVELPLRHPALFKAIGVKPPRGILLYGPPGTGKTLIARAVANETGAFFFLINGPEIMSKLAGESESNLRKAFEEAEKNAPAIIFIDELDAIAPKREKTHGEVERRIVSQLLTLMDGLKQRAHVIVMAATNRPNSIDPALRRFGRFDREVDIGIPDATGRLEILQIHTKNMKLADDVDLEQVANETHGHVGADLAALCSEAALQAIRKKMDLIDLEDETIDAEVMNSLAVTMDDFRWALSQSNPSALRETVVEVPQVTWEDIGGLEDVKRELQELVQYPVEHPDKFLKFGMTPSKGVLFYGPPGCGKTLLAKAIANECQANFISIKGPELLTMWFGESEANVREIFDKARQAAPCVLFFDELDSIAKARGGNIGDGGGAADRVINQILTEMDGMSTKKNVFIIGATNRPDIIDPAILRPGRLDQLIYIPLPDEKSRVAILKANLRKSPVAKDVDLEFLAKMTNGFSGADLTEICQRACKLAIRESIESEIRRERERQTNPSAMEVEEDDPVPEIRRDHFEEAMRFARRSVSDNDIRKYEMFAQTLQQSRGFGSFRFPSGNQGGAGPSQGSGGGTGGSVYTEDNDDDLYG
(Kinase-Glo measures the ATP left after a reaction by luminescence.)

Active and inactive are the calls of the source.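 The calls were made as follows: active = IC50 at or below 10 µM; inactive = the rest.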

As to `COc1cccc2c(NCc3ccccc3)nc(N3CCNc4ccccc43)nc12`, the 50% inhibitory concentration (IC50) is 900 nM.
In the case of `CC(C)Nc1nc(Nc2cccc(Cl)c2)nc2ccccc12`, the IC50 is > 30000 nM (inactive).
As for `c1ccc(CNc2ccnc(N3CCOc4ccccc43)n2)cc1`, the half-inhibitory concentration (IC50) was 2900 nM.
The same measure for `COc1cccc2c(NCc3ccccc3)nc(-n3c(N)nc4c(C)cccc43)nc12`: 45 nM; for `COc1cccc2c(NCC3CCCCC3)nc(N3CCOc4ccccc43)nc12`: 7400 nM; for `COc1cccc2c(NCc3ccccc3)nc(-n3c(=O)oc4ccccc43)nc12`: 110 nM.
The figure for `COc1cccc2c(NCc3ccccc3)nc(-n3c(N)nc4cc(C)ccc43)nc12` is 240 nM; for `COc1cccc2c(NCc3ccccc3)nc(NCc3cncs3)nc12` it is “inactive”.
As for `COc1ccc(-c2cccc3c(NCc4ccccc4)nc(N4CCOc5ccccc54)nc23)cc1`, the IC50 is 1100 nM.
The figure for `COc1cccc2c(NCc3ccccc3)nc(Nc3cccc(F)c3)nc12` is 520 nM; for `COc1cccc2c(NCc3ccccc3)nc(-n3cnc4ccccc43)nc12` it is 3300 nM.
With `Oc1cccc2c(NCc3ccccc3)nc(N3CCOc4ccccc43)nc12`, the IC50 was 1200 nM.
The figure for `COc1cccc2c(NCc3ccccc3O)nc(N3CCOc4ccccc43)nc12` is 4600 nM; for `COc1cccc2c(NCc3ccccc3)nc(-n3c(N)nc4ccccc43)nc12` it is 110 nM; for `c1ccc2c(c1)OCCN2c1nc(N2CCOc3ccccc32)c2ccccc2n1` it is > 30000 nM (inactive).
The same measure for `COc1cccc2c(NCc3ccccc3)nc(-n3c(N)nc4cc(Cl)ccc43)nc12`: 700 nM; for `Nc1nc2ccccc2n1-c1nccc(NCc2ccccc2)n1`: 2800 nM.
The same measure for `Cc1nc(N2CCOc3ccccc32)nc(NCc2ccccc2)c1C`: 1100 nM; for `Clc1ccccc1-c1nc(N2CCCc3ccccc32)c2ccccc2n1`: > 30000 nM (inactive); for `OCCOc1cccc2c(NCc3ccccc3)nc(N3CCOc4ccccc43)nc12`: 170 nM.
`COc1cccc2c(NCc3ccccc3)nc(NCC3CCCCC3)nc12`: the IC50 is 5400 nM.
The same measure for `COc1cccc2c(NCc3ccc(F)cc3)nc(N3CCOc4ccccc43)nc12`: 1900 nM; for `c1ccc(CNc2nc(N3CCOc4ccccc43)nc3c(-c4ccccc4)cccc23)cc1`: 3500 nM.
Consider `Nc1nc2ccccc2n1-c1nc(NCc2ccccc2)c2ccccc2n1`, for which the IC50 is 110 nM.
The figure for `COc1cccc2c(NCc3ccccc3)nc(NCc3cccs3)nc12` is 1700 nM.
The figure for `Nc1nc2ccccc2n1-c1nc2c(c(NCc3ccccc3)n1)CCCC2` is 50 nM; for `COc1cccc2c(NCc3ccccc3)nc(N3CCN(C)c4ccccc43)nc12` it is 3100 nM.
The figure for `COCCOc1cccc2c(NCc3ccccc3)nc(N3CCOc4ccccc43)nc12` is 600 nM; for `COc1ccc2c(c1)nc(N)n2-c1nc(NCc2ccccc2)c2cccc(OC)c2n1` it is 480 nM; for `COc1cccc2c(NCc3ccccc3)nc(Nc3cc(C)cc(F)c3)nc12` it is 1500 nM.
As to `COc1cccc2c(NCc3ccccc3)nc(N3CCN(C(C)=O)CC3)nc12`, the IC50 was > 30000 nM (inactive).
The same measure for `COc1cccc2c(NCc3ccccc3)nc(NC(C)c3ccccc3)nc12` (stereo unspecified): “inactive”; for `COc1cccc2c(NCc3cccs3)nc(N3CCOc4ccccc43)nc12`: 1200 nM.
The same measure for `COc1cccc2c(NCc3ccccc3)nc(-n3c(N)nc4cc(F)ccc43)nc12`: 80 nM; for `COc1cccc2c(NCc3ccccc3)nc(N3CCN(C)CC3)nc12`: > 30000 nM (inactive).
In the case of `COc1cccc2c(NCc3ccccc3)nc(-n3c(N)nc4cc(C)c(C)cc43)nc12`, the IC50 is 2000 nM.
The figure for `N#CCOc1cccc2c(NCc3ccccc3)nc(N3CCOc4ccccc43)nc12` is 400 nM; for `COc1cccc2c(NCc3ccccc3)nc(N3CCN(C(C)=O)c4ccccc43)nc12` it is 2700 nM.
On to `COc1cccc2c(NCc3ccccc3)nc(NC(=O)Nc3ccccc3)nc12`, for which the IC50 was > 30000 nM (inactive).
The figure for `COc1cccc2c(NCc3ccccn3)nc(N3CCNc4ccccc43)nc12` is > 30000 nM (inactive); for `COc1cccc2c(NCc3ccccc3)nc(-n3c(N)nc4cc(Br)ccc43)nc12` it is 800 nM.
The same measure for `COc1cccc2c(NCc3ccccc3)nc(Nc3cccc(Cl)c3)nc12`: 500 nM; for `CCN(CC)CCOc1cccc2c(NCc3ccccc3)nc(N3CCOc4ccccc43)nc12`: 400 nM; for `COc1cccc2c(NCc3ccccn3)nc(N3CCOc4ccccc43)nc12`: “inactive”.
The figure for `CCCCOc1cccc2c(NCc3ccccc3)nc(N3CCOc4ccccc43)nc12` is 2630 nM; for `COc1cccc2c(NCc3ccc(O)cc3)nc(N3CCOc4ccccc43)nc12` it is 2400 nM; for `COc1cccc2c(NCc3ccccc3)nc(N3CCOCC3)nc12` it is “inactive”.
In the case of `CN(c1ccccc1)c1nc(NCc2ccccc2)c2ccccc2n1`, the IC50 is > 30000 nM (inactive).
The figure for `COc1cccc2c(NCc3ccccc3)nc(Nc3ccccc3O)nc12` is 2600 nM.
The same measure for `c1ccc(CNc2nc(N3CCOc4ccccc43)nc3ccsc23)cc1`: 400 nM; for `c1ccc(CNc2nc(N3CCc4ccccc4C3)nc3ccccc23)cc1`: “inactive”; for `COc1cccc2c(NCc3ccccc3)nc(N3CCOc4ccccc43)nc12`: 200 nM.
The figure for `COc1cccc2c(NCc3ccccc3)nc(Nc3nc4ccccc4n3C)nc12` is 300 nM; for `COc1cccc2c(NCc3ccccc3)nc(N(C)Cc3ccccc3)nc12` it is 7000 nM.
In the case of `COc1cccc2c(NCc3ccccc3)nc(Nc3nc4ccccc4s3)nc12`, the IC50 is 500 nM.
Take `c1ccc(CNc2nc(N3CCOc4ccccc43)nc3c2CCCC3)cc1`: the IC50 was 110 nM.
